# Compound activity (PubChem)
# GPR7 antag = blocks human GPR7 receptor signaling; GPR7-expressing cells, fluorescence antagonist assay; inhibition, % at 4.4 µM; 290,000 tested, 1.1% active; AID 1861; in the data active = inhibition above about 16%, passing the limit was not always enough;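 note: cells stimulated with the agonist NPW; 0% = agonist with vehicle and 100% = vehicle without agonist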
# Target sequence (P48145 whole entry, looked up): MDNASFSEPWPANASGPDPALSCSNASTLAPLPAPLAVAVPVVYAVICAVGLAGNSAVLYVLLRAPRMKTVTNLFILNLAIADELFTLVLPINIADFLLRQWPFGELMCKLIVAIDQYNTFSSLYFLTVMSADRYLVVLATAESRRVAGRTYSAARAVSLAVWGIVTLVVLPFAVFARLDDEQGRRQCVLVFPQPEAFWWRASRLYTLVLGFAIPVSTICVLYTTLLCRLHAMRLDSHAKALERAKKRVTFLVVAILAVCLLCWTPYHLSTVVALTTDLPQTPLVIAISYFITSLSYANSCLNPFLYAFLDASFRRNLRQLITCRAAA
# CHO parental Ca = counter-screen: ATP calcium response change in parental CHO cells; parental CHO-K1, ATP-induced calcium, Fluo-8 fluorescence; inhibition, % at 5.6 µM; 330,000 tested, 0.63% active;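 active = inhibition above that plate's mean sample inhibition plus 3 SD, cut at about 26% in these data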;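 note: 0% = ATP-challenged DMSO wells and 100% = DMSO wells without ATP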
#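 Test system: untransfected parental CHO cell line. Compound: one dose, 5.6 µM nominal. Detection: intracellular calcium via Fluo-8 no-wash fluorescent dye. Measure: % inhibition. Benchmarks: ATP-challenged DMSO wells low, unchallenged DMSO wells high.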
# OX1R antag-1 = human HCRTR1 antagonism; O43613; CHO/OX1R cells, Fluo-8 calcium fluorescence, orexin A; inhibition, % at 5 µM; 330,000 tested, 0.43% active;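 active = inhibition above its plate's threshold, mean inhibition of all tested compounds on the plate plus 3 SD, cut at about 37% in these data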;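 note: 0% = orexin A challenge wells and 100% = SB-334867-A antagonist wells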
# TAAR1 ag = human TAAR1 agonism; AID 624467; CHO RD-HGA16 TAAR1, Fluo-8 calcium fluorescence; vehicle wells 0%, saturating PEA agonist 100%; Q96RJ0; activation, % at 3 µM; 360,000 tested, 0.99% active;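 active = activation above the mean activation of all test compounds in the run plus 3 SD, cut at about 38% in these data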
#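 Assay system – CHO-derived RD-HGA16 cells with stable Gα16 and human TAAR1 · Compound dosing – one-point dosing at 3 µM (nominal) · Incubation – 17-24 h seeding, 75 min 37 °C dye, 30 min RT · Measured by – kinetic Fluo-8 calcium fluorescence · Control set – DMSO vehicle as 0%, PEA at EC100 as 100% · Repeats – single well for each compound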
# TAAR1 antag = human TAAR1 antagonism | CHO RD-HGA16 TAAR1, Fluo-8 calcium fluorescence, antagonist | 360,000 tested, 1.5% active | inhibition, % at 3 µM;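 active = inhibition above a per-plate cutoff, the mean inhibition of test compounds on that plate plus 3 SD, cut at about 49% in these data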;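 note: 0% = DMSO plus EC80 beta-PEA response and 100% = DMSO alone without agonist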
#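 Test system: hTAAR1-expressing CHO RD-HGA16 cells, Gα16-coupled; Probe or stimulus: EC80 β-phenethylamine stimulus; Compound dosing: single nominal final test compound concentration of 3 µM; Timing: 140 s kinetic read after compound, 140 s after agonist; Signal: Fluo-8 calcium-sensitive fluorescence; Measure: % inhibition of agonist calcium response; Controls: DMSO and EC80 PEA controls.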
# OX1R antag-2 = OX1R (human) antagonism. O43613. inhibition, % at 6.6 µM. OX1R-expressing cells, FRET antagonist read-out. 330,000 tested, 1.8% active; in the data active = inhibition mostly above about 38%, no sharp cut-off; inactive = mostly below about 40%;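 note: 0% = agonist challenge alone and 100% = reference antagonist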
# Active calls of the source: *; · = no result given; ! = not active in a repeat. An excerpt weighted towards active compounds, which were near 4.6% of everything screened.
SMILES,GPR7 antag,CHO parental Ca,OX1R antag-1,TAAR1 ag,TAAR1 antag,OX1R antag-2
CCN1C(=O)c2cccc3c(S(=O)(=O)NCc4ccccc4)ccc1c23,·,-27,-7,4,12,8
Cc1c(/C=N/NC(=O)c2sc3ccccc3c2Cl)cnn1C,-3,-13,-19,7,13,48*
CCOC(=O)c1nc2c(=O)n(C)c(=O)n(C)c2n(C)c1=O,·,-13,7,2,-23,48*
CCCC/C(C)=N/NC(=O)CN(c1ccc(Br)cc1)S(=O)(=O)c1ccccc1,-12,-35,-35,-3,7,-1
CCOC(=O)c1cc2c(=O)n3cccc(C)c3nc2n(CCOC)c1=NC(C)=O,-8,-22,-20,2,6,19
Cc1occc1C(=O)N/N=C/c1ccc(Cl)c([N+](=O)[O-])c1,-2,-12,10,9,2,64*
Cc1cc(S(=O)(=O)NCc2ccccc2)ccc1OCC(=O)Nc1cccc([N+](=O)[O-])c1,5,49*,53*,9,41,84*
COC(=O)c1cc(Nc2cc(C)c3ccc(O)cc3n2)cc(C(=O)OC)c1,-4,8,-4,2,23,16
Cc1csc(SCC(=O)Nc2ccc(F)cc2Cl)n1,·,-6,-17,-1,0,7
Cc1ccccc1OCC(=O)N(Cc1nnc(-c2ccc(Cl)cc2)o1)C(C)C,·,-38,9,1,4,39*
Oc1ccc(-c2nc3ccccn3c2NCc2ccco2)cc1,-7,3,2,19,52*,19
O=C(Nc1ccc(F)cc1)Nc1ccc(NC(=O)c2ccccc2O)cc1,8,16,5,41*,58*,11
O=C(CCSc1nc2ccccc2s1)N/N=C/c1c(O)ccc2ccccc12,-1,6,9,3,28,61*
N/C(=N\OC(=O)c1cc([N+](=O)[O-])ccc1Cl)c1ccccn1,-16,-5,-7,10,-20,46
COc1ccc(CNc2ccc([N+](=O)[O-])cc2C)cc1,-7,38*,10,-2,29,5
CCCCCCNC(=O)C(C#N)c1nc2ccccc2nc1N1CCCC1 (stereo unspecified),-12,22,-11,4,51*,24
COc1ccc(CCNC(=O)CCS(=O)(=O)c2cccc3nsnc23)cc1OC,-10,-16,-19,1,0,77*
COc1ccc(CN2CCCC(C(=O)c3ccc(SC)cc3)C2)cc1Cn1cccn1 (stereo unspecified),6,-23,-30,1,-2,9
O=C(NCc1ccco1)C(c1ccncc1)N(C(=O)Cc1cccs1)c1ccccc1 (stereo unspecified),1,1,-35,4,3,28
COc1ccc(OC)c(C(c2nnnn2Cc2ccco2)N2CCN(C)CC2)c1 (stereo unspecified),19,-13,-14,1,-18,22
COc1ccc(-c2csc(Nc3ccc(S(=O)(=O)Nc4cc(C)on4)cc3)n2)cc1,-8,5,10,-2,18,40*
C=CCNC(=O)COC(=O)c1ccc(Sc2nncn2C)c([N+](=O)[O-])c1,1,5,-23,-1,15,73*
CCOC(=O)CC(NC(=O)c1cccc2c1C(=O)N(Cc1cccnc1)C2)c1ccc(OC(C)C)cc1 (stereo unspecified),-11,-3,-16,8,39,48*
Cc1ccc(Nc2c(-c3ccccn3)nc3ccc(C)cn23)cc1,1,36*,-26,2,4,27
COc1ccc(NC(=O)CC2SC(=NCC3CCCO3)NC2=O)c([N+](=O)[O-])c1 (stereo unspecified),-21,-2,-21,3,-14,50*
SMILES,GPR7 antag,CHO parental Ca,OX1R antag-1,TAAR1 ag,TAAR1 antag,OX1R antag-2
Cn1c2c(c(=O)n(C)c1=O)C(C(F)(F)F)(C(F)(F)F)N=C(c1ccc(Cl)cc1)N2,5,17,9,·,·,56*
CCCCC[C@H](C)N1C[C@@H](COCc2ccccc2)Oc2cc(N3CCC[C@H]3C(N)=O)ccc2S1(=O)=O,·,·,·,39*,-32,·
CC(=O)Oc1ccc(/C=C2/Oc3ccccc3C2=O)cc1,-1,49*,35,1,-17,6
CCOc1ccccc1N(C(=O)c1snc(C(N)=O)c1N)C(C(=O)NC1CCCC1)c1cccs1 (stereo unspecified),-7,-38,-31,-4,-14,18
CCC1Sc2ccccc2N(CC(=O)NCc2ccc3c(c2)OCO3)C1=O (stereo unspecified),1,-10,-7,17,50*,24
Cc1ccc(-c2nc3ncccc3o2)cc1NC(=O)c1cc2ccccc2o1,-16,-8,-24,14,13,-2
O=C(COC(=O)c1cc([N+](=O)[O-])ccc1N1CCOCC1)Nc1ccc(Cl)cn1,9,-15,-22,4,4,52*
CCCNC(=O)c1ccc(-c2nc3ccccc3s2)s1,2,-9,9,2,13,61*
Cc1ccc(Nc2ccc3nonc3c2[N+](=O)[O-])cc1,4,-17,-7,2,-3,64*
COc1ccccc1-c1cc(NC=O)c2ncc(-c3ccc(F)cc3)n2c1,·,·,·,52*,51*,·
Cc1ccc(C(=O)Nc2ccc3c(c2)C(=O)N(CC2CCCO2)C3=O)cc1 (stereo unspecified),-3,-10,9,3,-12,10
CS(=O)(=O)Nc1ccccc1C(=O)OCC(=O)N1CCC(c2ccccc2)=N1,·,-4,8,14,8,63*
COc1ccc(N2CCN(c3nc(Nc4ccc(F)cc4)nc(OC)n3)CC2)cc1,-3,·,·,·,·,·
CCN(CC(=O)Nc1c(F)cccc1F)C(=O)Cc1c(C)nc2ccccc2c1C,·,-18,-12,1,-4,1
O=c1[nH]c(=O)n(Cc2ccccc2)c2nc(-c3ccc(C(F)(F)F)cc3)n(CCO)c12,-9,-7,-26,11,-30,22
Cc1ccc(-c2nnc(Nc3ccc4c(c3)OCO4)c3ccccc23)cc1S(=O)(=O)NC(C)C,-2,31*,38,3,24,38
CC(=O)c1cccc(N(CC(=O)NC2CCCC2)C(=O)c2ccc(C)s2)c1,0,-10,-17,1,1,9
COc1cccc(CNC(=O)CC2C(=O)NCCN2CCCc2ccccc2)c1 (stereo unspecified),-1,-20,-29,19,-15,20
Cc1ccc(C(C)C)c(OCCn2c(=O)oc3ccccc32)c1,-8,6,-1,13,72*,23
Cc1ccc2cccc(NC(=S)NC(=O)c3ccnn3C)c2n1,-3,-45,22,1,-1,48*
CC(C)(C)[C@@H]1COC(=O)[C@@H](Cc2ccc(F)cc2)CC/C=C\C[C@@H](CC(=O)N(CCO)Cc2ccccc2)C(=O)N1,·,-9,-23,9,5,10
Cc1ccc2nc3n(c(=O)c2c1)-c1ccccc1C(=O)NC3CC(C)C (stereo unspecified),·,·,·,2,-26,·
